Results taken from ChEMBL document CHEMBL4834420, “Projected Dose Optimization of Amino- and Hydroxypyrrolidine Purine PI3Kδ Immunomodulators” (J Med Chem, 2021).
Values after ≈ are worked out from the molar mass of the structure shown. Active and inactive are the calls of the source. No cut-off for these calls is given here.

How the values were obtained:
[1] = biological target: T1, Phosphatidylinositol 4,5-bisphosphate 3-kinase catalytic subunit delta isoform (Homo sapiens, UniProt O00329); test: Inhibition of PI3Kdelta in human whole blood assessed as reduction in anti-CD79b antibody-induced CD69 expression preincubated for 60 mins followed by anti-CD79b antibody stimulation and measured after 3 hrs by FACS analysis; format: tissue-based
T1 sequence (O00329 whole entry): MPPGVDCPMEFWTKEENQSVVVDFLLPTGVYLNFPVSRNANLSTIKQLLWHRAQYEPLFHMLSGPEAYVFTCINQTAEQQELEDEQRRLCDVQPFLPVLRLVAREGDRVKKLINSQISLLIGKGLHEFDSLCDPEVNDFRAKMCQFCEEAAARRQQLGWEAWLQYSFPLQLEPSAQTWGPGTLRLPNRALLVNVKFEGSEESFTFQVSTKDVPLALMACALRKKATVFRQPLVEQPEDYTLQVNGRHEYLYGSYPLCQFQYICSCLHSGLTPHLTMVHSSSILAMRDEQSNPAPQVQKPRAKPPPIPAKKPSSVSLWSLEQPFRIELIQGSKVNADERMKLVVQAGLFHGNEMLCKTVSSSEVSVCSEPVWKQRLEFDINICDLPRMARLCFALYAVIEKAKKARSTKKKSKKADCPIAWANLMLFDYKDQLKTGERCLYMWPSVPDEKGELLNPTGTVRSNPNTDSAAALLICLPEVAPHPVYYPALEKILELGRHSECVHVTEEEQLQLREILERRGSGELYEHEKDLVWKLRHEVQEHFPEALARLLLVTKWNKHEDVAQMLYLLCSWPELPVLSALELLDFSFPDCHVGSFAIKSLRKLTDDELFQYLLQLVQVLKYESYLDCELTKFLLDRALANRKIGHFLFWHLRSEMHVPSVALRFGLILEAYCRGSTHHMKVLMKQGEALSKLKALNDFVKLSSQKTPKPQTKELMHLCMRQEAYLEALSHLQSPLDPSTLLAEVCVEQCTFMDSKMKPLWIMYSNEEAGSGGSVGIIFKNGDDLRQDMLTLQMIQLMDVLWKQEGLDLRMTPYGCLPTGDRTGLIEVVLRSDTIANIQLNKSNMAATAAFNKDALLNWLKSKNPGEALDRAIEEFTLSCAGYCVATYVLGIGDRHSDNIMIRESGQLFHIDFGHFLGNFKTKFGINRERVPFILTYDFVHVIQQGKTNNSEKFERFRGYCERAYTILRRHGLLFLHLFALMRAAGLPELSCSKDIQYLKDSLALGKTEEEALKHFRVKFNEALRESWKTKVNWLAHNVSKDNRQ

[2] = Intrinsic clearance in Wistar Han rat at 0.5 mg/kg, iv or 1 mg/kg, po; format: ADME, organism-based; details: in vivo
[3] = Volume of distribution in Wistar Han rat; format: ADME; details: in vivo
[4] = Unbound volume of distribution in Wistar Han rat; format: ADME; details: in vivo
[5] = Volume of distribution in Beagle dog; format: ADME, Canis lupus familiaris; details: in vivo
[6] = Unbound volume of distribution in Beagle dog; format: ADME, Canis lupus familiaris; details: in vivo
[7] = Inhibition of rat PI3Kdelta
[8] = Solubility of the compound at pH 7.4; format: physicochemical; details: buffer
[9] = biological target: Voltage-gated inwardly rectifying potassium channel KCNH2 (Homo sapiens, UniProt Q12809); test: Inhibition of hERG (unknown origin)
Voltage-gated inwardly rectifying potassium channel KCNH2, sequence (Q12809 whole entry): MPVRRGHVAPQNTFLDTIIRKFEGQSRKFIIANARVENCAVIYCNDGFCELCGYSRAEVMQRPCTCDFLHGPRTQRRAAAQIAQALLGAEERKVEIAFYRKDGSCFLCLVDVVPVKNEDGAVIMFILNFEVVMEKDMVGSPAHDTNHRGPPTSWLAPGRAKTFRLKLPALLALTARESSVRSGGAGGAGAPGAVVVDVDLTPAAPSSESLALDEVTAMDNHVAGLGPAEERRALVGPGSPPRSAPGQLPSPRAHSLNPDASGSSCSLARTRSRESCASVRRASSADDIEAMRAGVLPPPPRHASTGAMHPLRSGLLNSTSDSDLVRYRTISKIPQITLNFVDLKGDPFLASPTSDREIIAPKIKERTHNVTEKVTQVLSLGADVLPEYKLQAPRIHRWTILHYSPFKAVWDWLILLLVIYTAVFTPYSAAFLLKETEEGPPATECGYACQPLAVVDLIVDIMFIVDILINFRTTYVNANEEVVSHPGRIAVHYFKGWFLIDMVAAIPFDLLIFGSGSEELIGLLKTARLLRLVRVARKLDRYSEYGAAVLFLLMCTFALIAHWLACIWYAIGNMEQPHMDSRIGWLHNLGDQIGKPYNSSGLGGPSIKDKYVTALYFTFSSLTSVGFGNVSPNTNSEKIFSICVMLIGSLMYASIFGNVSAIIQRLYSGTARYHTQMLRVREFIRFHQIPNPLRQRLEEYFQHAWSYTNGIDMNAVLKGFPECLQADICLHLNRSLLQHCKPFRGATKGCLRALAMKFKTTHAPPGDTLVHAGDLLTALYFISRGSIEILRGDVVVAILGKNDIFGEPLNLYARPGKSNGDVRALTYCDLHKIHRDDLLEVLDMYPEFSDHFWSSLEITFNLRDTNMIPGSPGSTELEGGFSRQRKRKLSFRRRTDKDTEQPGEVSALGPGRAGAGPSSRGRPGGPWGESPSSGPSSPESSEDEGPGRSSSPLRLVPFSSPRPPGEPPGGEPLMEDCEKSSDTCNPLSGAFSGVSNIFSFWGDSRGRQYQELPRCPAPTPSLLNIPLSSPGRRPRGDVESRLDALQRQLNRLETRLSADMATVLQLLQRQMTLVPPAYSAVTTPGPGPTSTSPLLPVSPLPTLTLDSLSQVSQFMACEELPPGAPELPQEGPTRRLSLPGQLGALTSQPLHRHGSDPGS

Cytochrome P450 2C19 = Cytochrome P450 2C19 (Homo sapiens, UniProt P33261); test: Inhibition of CYP2C19 (unknown origin); format: ADME
Cytochrome P450 2C19, sequence (P33261 whole entry): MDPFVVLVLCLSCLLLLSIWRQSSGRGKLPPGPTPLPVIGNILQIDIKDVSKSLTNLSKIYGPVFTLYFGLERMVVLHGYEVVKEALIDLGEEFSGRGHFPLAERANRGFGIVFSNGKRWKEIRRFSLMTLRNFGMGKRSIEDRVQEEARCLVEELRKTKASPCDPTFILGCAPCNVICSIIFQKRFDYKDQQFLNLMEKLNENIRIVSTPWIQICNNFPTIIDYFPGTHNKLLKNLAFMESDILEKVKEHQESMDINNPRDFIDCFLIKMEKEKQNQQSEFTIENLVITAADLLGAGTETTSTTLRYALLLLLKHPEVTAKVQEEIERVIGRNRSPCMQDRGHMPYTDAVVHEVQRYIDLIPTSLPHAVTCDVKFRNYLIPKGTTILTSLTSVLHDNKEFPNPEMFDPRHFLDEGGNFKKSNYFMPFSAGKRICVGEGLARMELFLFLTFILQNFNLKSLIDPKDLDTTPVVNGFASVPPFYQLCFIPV

Cytochrome P450 2D6 = Cytochrome P450 2D6 (Homo sapiens, UniProt P10635); test: Inhibition of CYP2D6 (unknown origin); format: ADME
Cytochrome P450 2D6, sequence (P10635 whole entry): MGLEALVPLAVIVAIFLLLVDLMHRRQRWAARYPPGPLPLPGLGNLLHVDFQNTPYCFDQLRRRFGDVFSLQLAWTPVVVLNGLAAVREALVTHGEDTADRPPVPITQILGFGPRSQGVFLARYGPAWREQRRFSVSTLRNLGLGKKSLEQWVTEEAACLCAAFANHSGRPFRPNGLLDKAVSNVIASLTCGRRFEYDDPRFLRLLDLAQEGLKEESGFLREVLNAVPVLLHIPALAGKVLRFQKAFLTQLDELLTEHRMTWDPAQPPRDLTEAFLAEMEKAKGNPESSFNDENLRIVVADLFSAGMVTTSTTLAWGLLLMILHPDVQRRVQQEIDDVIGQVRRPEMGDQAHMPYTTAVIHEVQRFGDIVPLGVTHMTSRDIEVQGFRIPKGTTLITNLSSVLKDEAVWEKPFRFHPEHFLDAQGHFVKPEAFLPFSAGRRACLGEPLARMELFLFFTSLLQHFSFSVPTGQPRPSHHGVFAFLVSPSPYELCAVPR

[10] = Intrinsic clearance in rat hepatocytes; format: ADME, cell-based, Hepatocyte; details: read-out: CLH
[11] = Intrinsic clearance in human hepatocytes; format: ADME, cell-based, Hepatocyte
[12] = Protein binding in Beagle dog plasma; format: ADME, cell-free, Canis lupus familiaris; details: read-out: PPB (converted)
[13] = Volume of distribution in C57BL/6 mouse; format: ADME; details: in vivo
[14] = Half life in C57BL/6 mouse; format: ADME; details: in vivo
[15] = Unbound Cmax in C57BL/6 mouse at 100 mg/kg; format: ADME, organism-based; details: in vivo
How it was run: (§1)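 C57BL/6-Foxp3-GFP reporter mice were dosed at 30 and 100 mg/kg/day for up to 7 days, with exposure determined at 100 mg/kg. The unbound Cmax and trough values were derived from total plasma levels. Treg readout was bioluminescence imaging 10 min after 3 mg luciferin ip, reported as radiance in photons/s/cm²/steradian.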

[16] = Unbound trough plasma concentration C57BL/6 mouse at 100 mg/kg; format: ADME, organism-based; details: in vivo; how it was run: as §1
Rattus norvegicus = test: Immunomodulatory activity in ovalbumin induced Brown Norway rat allergic rhinitis model assessed as reduction in BAL count at 30 mg/kg, po administered for 2 days and treated with ovalbumin after 1 hr post second dose; format: functional, organism-based; details: time 2.0 day
How it was run: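 Brown Norway rats were presensitized with ovalbumin, 0.020 mg ip daily for 14 days. They then received compound orally for 2 days (0.3–30 mg/kg range studied). Ovalbumin challenge came 1 h after the second dose. Eosinophil cell count in bronchoalveolar lavage was assessed 48 h later.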

[17] = Plasma protein binding in Brown Norway rat at 10 mg/kg, po; format: ADME, organism-based; details: read-out: PPB (converted)
[18] = Dissociation constant, pKa of compound; format: physicochemical

Q: Which results are given for CCn1c(-c2cnc(C)nc2)nc2c(N[C@H]3CCN(C(=O)C4CC4)C3)ncnc21?
A: IC50 [1]: 65 nM; CL [2]: 64 mL/min/kg; Vd [3]: 1 L/kg; Vdu [4]: 6.3 L/kg; Vd [5]: 1.5 L/kg; Vdu [6]: 1.8 L/kg; IC50 [7]: 6.6 nM; solubility [8]: 15 mg/mL (≈ 38.2 mM); IC50 [9]: > 50000 nM; IC50 (Cytochrome P450 2C19): > 50000 nM; IC50 (Cytochrome P450 2D6): > 50000 nM; CLint scaled [10]: < 2 mL/min/kg; CLint scaled [11]: < 2 mL/min/kg; fraction unbound [12]: 0.9; Vd [13]: 0.2 L/kg; half-life [14]: 48 min; fCmax [15]: 16 µM; fCmin [16]: 52 nM; Activity (Rattus norvegicus): Active; fraction unbound [17]: 0.59; pKa [18]: 3.06
